From ChEMBL document CHEMBL4354873, “Rationally Designed Small-Molecule Inhibitors Targeting an Unconventional Pocket on the TLR8 Protein-Protein Interface” (J Med Chem, 2020)
The source made the active and inactive calls. No cut-off for these calls is given here.

Tests used:
[1] = molecular target: T1, Toll-like receptor 8 (Homo sapiens) (UniProt Q9NR97); assay: Inhibition of R848 binding to human TLR8 ectodomain at 50 uM by isothermal titration calorimetry
T1 sequence (whole entry): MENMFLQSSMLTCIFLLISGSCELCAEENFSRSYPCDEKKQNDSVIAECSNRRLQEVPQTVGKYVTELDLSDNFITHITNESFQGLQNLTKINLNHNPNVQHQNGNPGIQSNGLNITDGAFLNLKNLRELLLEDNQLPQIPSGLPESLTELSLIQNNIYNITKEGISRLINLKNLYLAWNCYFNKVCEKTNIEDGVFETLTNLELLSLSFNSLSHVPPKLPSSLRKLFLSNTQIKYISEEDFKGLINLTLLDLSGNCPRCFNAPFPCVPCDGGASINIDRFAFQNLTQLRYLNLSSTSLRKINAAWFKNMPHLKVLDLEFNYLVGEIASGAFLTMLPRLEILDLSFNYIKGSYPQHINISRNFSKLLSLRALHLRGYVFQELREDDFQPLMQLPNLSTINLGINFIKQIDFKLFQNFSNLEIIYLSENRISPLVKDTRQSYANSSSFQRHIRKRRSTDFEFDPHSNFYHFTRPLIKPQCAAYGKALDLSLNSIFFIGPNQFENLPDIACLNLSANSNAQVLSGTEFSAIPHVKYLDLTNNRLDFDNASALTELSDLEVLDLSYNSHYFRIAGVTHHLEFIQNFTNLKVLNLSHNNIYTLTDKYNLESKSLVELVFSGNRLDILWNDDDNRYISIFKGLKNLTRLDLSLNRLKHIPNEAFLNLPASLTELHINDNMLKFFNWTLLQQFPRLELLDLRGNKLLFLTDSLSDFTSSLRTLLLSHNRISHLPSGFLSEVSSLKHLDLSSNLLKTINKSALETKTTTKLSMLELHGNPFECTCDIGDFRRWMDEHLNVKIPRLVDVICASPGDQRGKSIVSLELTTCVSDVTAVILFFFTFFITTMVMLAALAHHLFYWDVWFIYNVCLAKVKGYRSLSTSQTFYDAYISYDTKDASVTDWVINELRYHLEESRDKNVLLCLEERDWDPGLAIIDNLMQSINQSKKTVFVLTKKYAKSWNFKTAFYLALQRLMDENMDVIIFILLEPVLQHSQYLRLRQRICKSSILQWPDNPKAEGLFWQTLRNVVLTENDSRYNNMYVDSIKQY

[2] = molecular target: T1, Toll-like receptor 8 (Homo sapiens); assay: Inhibition of human TLR8 expressed in HEK-Blue cells assessed as inhibition of ssRNA06-induced NF-kappaB activation measured after 24 hrs by quanti-blue based SEAP reporter gene assay; format: cell-based
Outline: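 HEK-Blue TLR8 cells, 4 × 10⁴/well, stimulated with ssRNA06 in the presence of varying compound concentrations for 24 h at 37 °C. SEAP read with QUANTI-Blue at 620 nm. Normalized so ligand-treated cells are 100% activation and untreated cells 0%.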

[3] = molecular target: T1, Toll-like receptor 8 (Homo sapiens); assay: Inhibition of human TLR8 expressed in HEK-Blue cells assessed as inhibition of R848-induced IL-8 mRNA level at 1 uM measured after 8 hrs by Trizol reagent based qRT-PCR analysis; format: cell-based
Outline: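 RT-qPCR: HEK-Blue TLR8 cells seeded at 1 × 10⁶/well and grown 24 h, then switched to serum-free medium. Treated with R848 4 µg/mL ± compound 1 µM for 8 h. Total RNA extracted with TRIzol, reverse transcribed, TNF-α and IL-8 mRNA quantified. Three independent biological replicates, mean ± s.d.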

[4] = molecular target: T1, Toll-like receptor 8 (Homo sapiens); assay: Inhibition of TLR8 in human monocytes assessed as reduction in R848-induced TRAF3 expression measured after 2 hrs by Western blot analysis; format: cell-based
Outline: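 Monocyte cell lines, 2 × 10⁶/well, differentiated with PMA 100 ng/mL for 24 h. After washes, cells in unsupplemented RPMI received R848 1 µg/mL with varying compound concentrations for 2 h. Nuclear/cytoplasmic fractions extracted and resolved on 10% SDS-PAGE. Blots probed for p65, TRAF3 and p-IRAK4 (1:1000); lamin A/C (nuclear) and β-actin (cytoplasmic) as loading controls.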

[5] = molecular target: T1, Toll-like receptor 8 (Homo sapiens); assay: Inhibition of TLR8 in human PBMC assessed as reduction in R848-induced TNFalpha production measured after 24 hrs by ELISA
Outline: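 PBMCs from healthy donors isolated by density gradient centrifugation and cultured at once at 3 × 10⁶ cells/mL in RPMI 1640. Cells received R848 and varying compound concentrations for 24 h. Supernatants spun 10 min at 4 °C, frozen at −80 °C, and TNF-α measured by ELISA.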

[6] = molecular target: T2, Toll-like receptor 7 (Homo sapiens) (UniProt Q9NYK1); assay: Effect on TLR7-mediated signaling in human PBMC assessed as change in basal TNFalpha secretion up to 20 uM measured after 24 hrs by ELISA
T2 sequence (whole entry): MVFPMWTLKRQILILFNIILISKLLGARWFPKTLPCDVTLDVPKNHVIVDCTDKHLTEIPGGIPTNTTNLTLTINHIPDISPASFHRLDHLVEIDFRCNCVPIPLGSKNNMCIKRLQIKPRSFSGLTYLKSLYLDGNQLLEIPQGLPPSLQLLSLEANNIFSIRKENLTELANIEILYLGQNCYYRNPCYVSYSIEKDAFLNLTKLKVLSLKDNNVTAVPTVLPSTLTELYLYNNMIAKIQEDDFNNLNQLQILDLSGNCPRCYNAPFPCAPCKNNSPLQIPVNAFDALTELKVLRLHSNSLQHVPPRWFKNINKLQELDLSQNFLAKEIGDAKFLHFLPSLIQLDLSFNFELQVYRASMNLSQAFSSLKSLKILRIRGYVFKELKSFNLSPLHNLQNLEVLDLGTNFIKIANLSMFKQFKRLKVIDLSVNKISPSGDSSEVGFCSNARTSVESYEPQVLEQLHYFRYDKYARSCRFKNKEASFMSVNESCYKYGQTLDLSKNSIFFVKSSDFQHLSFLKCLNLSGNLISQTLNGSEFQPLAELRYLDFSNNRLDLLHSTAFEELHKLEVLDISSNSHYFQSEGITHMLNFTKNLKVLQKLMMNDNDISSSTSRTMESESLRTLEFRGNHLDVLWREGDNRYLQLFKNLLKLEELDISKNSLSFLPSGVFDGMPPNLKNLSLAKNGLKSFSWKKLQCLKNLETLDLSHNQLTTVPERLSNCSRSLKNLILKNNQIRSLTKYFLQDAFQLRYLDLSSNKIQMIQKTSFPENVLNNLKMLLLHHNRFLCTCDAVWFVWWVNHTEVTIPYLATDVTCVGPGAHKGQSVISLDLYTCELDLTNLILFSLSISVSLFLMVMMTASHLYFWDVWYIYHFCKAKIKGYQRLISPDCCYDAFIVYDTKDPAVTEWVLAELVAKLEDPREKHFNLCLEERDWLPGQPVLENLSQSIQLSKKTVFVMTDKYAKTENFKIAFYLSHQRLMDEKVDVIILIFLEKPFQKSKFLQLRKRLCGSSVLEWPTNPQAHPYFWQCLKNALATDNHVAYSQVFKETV

[7] = molecular target: T1, Toll-like receptor 8 (Homo sapiens); assay: Inhibition of TLR8 in rheumatoid arthritis patient-derived PBMC assessed as reduction in spontaneous TNFalpha production measured after 24 hrs by ELISA

inhibition [1]: Active
inhibition [2]: Dose-dependent effect
inhibition [3]: Active
inhibition [4]: Dose-dependent effect
inhibition [5]: Dose-dependent effect
Activity [6]: inactive
inhibition [7]: Dose-dependent effect
Structure (SMILES): CSc1nnc(CCCO)n1-c1cc(C)c(C)c(C)c1
